We go through 29 molecules from ChEMBL document CHEMBL1132597, “Corticotropin-releasing hormone receptor antagonists: framework design and synthesis guided by ligand conformational studies” (J Med Chem, 1999).

Molecules are shown by their SMILES.

For the first assay, the target named is T1, Corticotropin-releasing factor receptor 1 (Rattus norvegicus, UniProt P35353).
T1 sequence (P35353 whole entry): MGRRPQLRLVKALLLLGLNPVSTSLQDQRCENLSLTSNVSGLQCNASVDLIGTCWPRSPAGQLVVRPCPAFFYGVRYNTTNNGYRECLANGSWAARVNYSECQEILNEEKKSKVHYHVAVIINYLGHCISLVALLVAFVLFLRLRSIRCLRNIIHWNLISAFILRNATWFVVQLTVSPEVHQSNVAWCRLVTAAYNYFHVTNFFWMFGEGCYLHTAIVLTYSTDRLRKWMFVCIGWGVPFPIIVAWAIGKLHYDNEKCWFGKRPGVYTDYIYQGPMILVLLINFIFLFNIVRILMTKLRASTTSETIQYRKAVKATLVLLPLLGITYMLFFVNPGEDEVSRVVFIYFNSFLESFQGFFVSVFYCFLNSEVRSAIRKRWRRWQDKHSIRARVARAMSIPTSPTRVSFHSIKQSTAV
In words: Binding affinity was determined against corticotropin releasing factor receptor 1.
Conditions: not given
In outline:
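Rat CRH1 receptor-binding assay run in pH 7.2 buffer; affinity reported as Ki.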
`CCN(c1nc(C)cc(Cl)n1)c1ccc(C(C)C)cc1I`: the inhibition constant (Ki) (usually a dissociation constant, usually derived from enzyme kinetics or from competition with a known ligand) is reported as “Not reliable”.

Still in this assay, the particulars now being: read-out: Ki.
Consider `Cc1ccnc2c1c(C#N)cn2-c1ccc(C(C)C)cc1Br`, for which the inhibition constant Ki was > 10000 nM.
`Cc1cc(Cl)c2c(C#N)cn(-c3ccc(C(C)C)cc3Br)c2n1`: the Ki was found to be 722 nM.
Take `Cc1cc(N2CCOCC2)c2c(C#N)cn(-c3ccc(C(C)C)cc3Br)c2n1`: the inhibition constant (Ki) was determined as 112 nM.
Same read-out and setting: under `Cc1ccc2c(C#N)cn(-c3ccc(C(C)C)cc3Br)c2[n+]1[O-]` stands > 10000 nM; under `Cc1cc(Cl)nc2c1c(C#N)cn2-c1ccc(C(C)C)cc1Br`, 446 nM; under `COc1cc(Br)c(-n2ccc3c(C)cc(C)nc32)c(OC)c1`, 1 nM.
For the molecule `Cc1cc(C)c2c(C#N)cn(-c3ccc(C(C)C)cc3Br)c2n1`, the Ki is 363 nM.
Same read-out and setting: the value for `Cc1ccnc2c1ccn2-c1ccc(C(C)C)cc1Br` was > 10000 nM.
Consider `Cc1cc(-c2ccccc2)nc2c1ccn2-c1ccc(C(C)C)cc1Br`, for which the Ki was > 10000 nM.
As for `Cc1cc(-c2ccccc2)c2ccn(-c3ccc(C(C)C)cc3Br)c2n1`, the inhibition constant (Ki) worked out at 36 nM.
The same measure, in the same setting: under `Cc1cc(-c2ccccc2)nc2c1c(C#N)cn2-c1ccc(C(C)C)cc1Br` stands > 100000 nM; under `Cc1cc(C)c2ccn(-c3ccc(C(C)C)cc3Br)c2n1`, 47 nM; under `COc1cc(Br)c(-n2cc(C#N)c3c(C)cc(C)nc32)c(OC)c1`, 29 nM.
With `Cc1cc(C)c2c(C(=O)O)cn(-c3ccc(C(C)C)cc3Br)c2n1`, the Ki was > 10000 nM.
The same measure, in the same setting: the value for `Cc1ccc2ccn(-c3ccc(C(C)C)cc3Br)c2n1` was 222 nM; that for `Cc1cc(Cl)c2ccn(-c3ccc(C(C)C)cc3Br)c2n1` was 67 nM; that for `Cc1cc(-c2ccccc2)c2c(C#N)cn(-c3ccc(C(C)C)cc3Br)c2n1` was 34 nM.
Same read-out and setting: under `Cc1ccc2c(C#N)cn(-c3ccc(C(C)C)cc3Br)c2n1` stands 1280 nM; under `Cc1cc(=O)[nH]c2c1c(C#N)cn2-c1ccc(C(C)C)cc1Br`, > 10000 nM.
The same measure, in the same setting: under `Cc1cc(C)c2c(C(N)=O)cn(-c3ccc(C(C)C)cc3Br)c2n1` stands > 10000 nM.
As to `Cc1cc(C)nc(Nc2ccc(C(C)C)cc2Br)n1`, the Ki is > 10000 nM.
On the same count and under the same terms, under `CCN(c1cc(C)nc(C)n1)c1ccc(C(C)C)cc1Br` stands > 1000 nM.
As for `Cc1cc(C)nc(N(C)c2ccc(C(C)C)cc2I)n1`, the Ki was 48 nM.
The same measure, in the same setting: under `Cc1cc(Cl)nc2c1ccn2-c1ccc(C(C)C)cc1Br` stands 79 nM; under `CCN(c1nc(C)nc(N2CCOCC2)n1)c1c(Br)cc(OC)cc1OC`, 43 nM.
The same measure, in the same setting: under `CCN(c1nc(C)cc(N2CCOCC2)n1)c1ccc(C(C)C)cc1Br` stands 22 nM; under `CCN(c1nc(C)cc(C)n1)c1c(Br)cc(OC)cc1OC`, 5 nM; under `Cc1cc(N2CCOCC2)c2ccn(-c3ccc(C(C)C)cc3Br)c2n1`, 28 nM.
